Experiment: Toxicity liver stage against HepG2, at 10uM
Assay type: cell-based
Set-up: test concentration 10 uM, cell line HepG2-A16-CD81EGFP
Conditions: human, HepG2-A16-CD81EGFP cells; read-out: INHIBITION
Outline: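 Uninfected HepG2-A16-CD81EGFP cells, 3 × 10^3 per well, 1536-well, plated on prespotted compound at 10 μM final, parasite-free screening media added to match infected plates; puromycin 10 μM positive, DMSO 0.5% negative; run in parallel with 48 h PbLuc assay at 37 °C, 5% CO2; viability by CellTiter-Glo luminescence, normalized to controls.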

SMILES | cytotoxicity at 10 µM
Cc1ccc2c(c1)Oc1ncccc1C(=O)N2 | 5.15%
COc1ccc(CNC2(Cc3cc(CC(C)C)on3)COC2)cc1 | 4.71%
CCN(CC)CCNC(=O)CCc1c(C)nn(-c2ccccc2Cl)c1C | -0.61%
COCC(=O)N1CC2=CC(C)(C)COc3ccc(OC)c(c32)C1 | -2.59%
CC(C)[C@H](NC(=O)NC1CCS(=O)(=O)C1)C(=O)NCc1ccccc1 (some centres not stated) | 7.39%
O=C(Nc1cccnc1-n1cc(Cl)cn1)C1CCCC1 | -43.3%
O=C1CSC(c2cccnc2)c2c(n(C3CCOCC3)[nH]c2=O)N1 (configuration not stated) | -7.95%
CN(C(=O)Cn1nc(-c2ccccc2Cl)ccc1=O)C1CCS(=O)(=O)C1 (configuration not stated) | 1.96%
NC1CCN(c2nccn3c(=O)[nH]nc23)CC1 | 3.65%
O=C(NCc1ccco1)c1[nH]nc2c1CS(=O)(=O)CC2 | 14.8%
CC(Nc1ncnc2c1NC(=O)CN2)c1ccc2c(c1)OCO2 (configuration not stated) | 8.19%
C=Cn1ncc(CN2CCC(c3ncc(Cl)cc3S(C)(=O)=O)CC2)c1C | 6.29%
Cc1nn(C)c(C)c1-c1ccc(=O)n(C(C)C(=O)NC2CCCCC2)n1 (configuration not stated) | 1.94%
Cc1cc(-c2cnc(N3CCN(C)CC3)nc2C(C)C)on1 | -5.97%
CS(=O)(=O)N1CC2(CCN(CC3CCCCC3)C2)Cc2ccccc21 (configuration not stated) | 23.3%
O=C(c1cscn1)N1CCC2(COc3ncccc3S(=O)(=O)N2)C1 (configuration not stated) | 7.22%
CCN(CC)C(=O)c1cnc(Sc2nccn2C)c(Cl)c1 | -61.1%
Cn1nc(C(=O)NCc2ccc(OC3CCCCC3)nc2)ccc1=O | 21.3%
Cc1ccc(C(=O)NC2CCN(S(C)(=O)=O)CC2)c(=O)[nH]1 | 15.7%
Cc1nc(C2NC3(CCCC3)C(=O)N2CC2CC2)cs1 (configuration not stated) | -6.09%
CCc1nc(CN(C)CC(=O)OC(C)(C)C)cs1 | 3.91%

SMILES | cytotoxicity at 10 µM
Cc1ccccc1-n1cnnc1SCC1CCCCO1 (configuration not stated) | 11.8%
CCn1ccnc1CN1CCC(N(Cc2ncc(C)o2)C(C)=O)C1 (configuration not stated) | 11.5%
CN(C)C(=O)c1ccccc1NCCCOc1cccc(C#N)c1 | 4.52%
CCc1nnc2n1CCN(Cc1csc(-c3ccccc3)n1)C2 | -6.29%
CCOc1ccc(C2CCCN2Cc2nnnn2C2CC2)cc1 (configuration not stated) | 6.26%
COCCOCC(=O)NC(C#N)c1c(F)cccc1Cl (configuration not stated) | 19.6%
FC(F)CN1CCC(NCc2ccc(-n3cccn3)nc2)CC1 | 10.6%
Cc1nc(CNC2CCN(Cc3ccccc3)C2)sc1C (configuration not stated) | 2.86%
O=C(CN(CC1CCC1)CC(F)(F)F)N1CCCC1 | 1.84%
Cc1cc(C)cc(OCCC(=O)NC2CC(=O)N(C)C2)c1 (configuration not stated) | -1.68%
O=C(CCOc1ccccc1F)N1CCOCC1 | -4.4%
Cc1ccc(NC(=O)CSCc2cccnc2)nc1 | -46.4%
c1ccc(-c2noc(C3CCN(CCCn4cncn4)CC3)n2)cc1 | -14.3%
CCOCc1ccccc1NC(=O)NC1CCN(c2ncccn2)CC1 | -4.78%
Cn1cc(NC(=O)c2ccccn2)cc(Cl)c1=O | 7.7%
Cn1cc(-c2csc(N3CCN(C(=O)OC(C)(C)C)CC3)n2)cn1 | 23.2%
CCc1nc(CC(=O)NCC(Cc2ccc(F)cc2)C(N)=O)cs1 (configuration not stated) | -0.86%
COc1cc(C(C)=O)ccc1OC12CCCN(CC1)C2 (configuration not stated) | 10.2%
COCCC(=O)N1CCCCC1c1ccc(F)cc1 (configuration not stated) | -41.3%
Cn1ccnc1C(=O)N1CCCC(Cn2cc(CO)nn2)C1 (configuration not stated) | -1.88%
CCc1cc(NCCNC(C)=O)nc(N2CCCC2)n1 | -6.77%

SMILES | cytotoxicity at 10 µM
C1=CCN(c2nc(CC3CC3)nc3c2CCN(C2CCOCC2)CC3)C1 | 0.0776%
CSc1cccc(CN2CCC(CCC(=O)Nc3ccccc3)CC2)c1 | -2.48%
COCCCNc1ncnc2c1CCN(C(=O)CC1C=CCC1)CC2 (configuration not stated) | 5.97%
COc1ccc([C@@H]2C[C@H](NC(C)=O)C[C@H](CCc3ccccc3)O2)cn1 | -3.13%
Cc1noc(C)c1CN1CCCC1c1nc(-c2ccccc2)no1 (configuration not stated) | -39.2%
CC(C)N1CCCCC1CCn1cnc2cc(C(F)(F)F)ccc2c1=O (configuration not stated) | -5.98%
CNc1cc(C(=O)N(C)Cc2cc(-c3cccs3)n[nH]2)ccn1 | -9.22%
CCOc1ccc(C(C)Nc2ncnc3c2CCNC3)cc1OCC (configuration not stated) | -8.81%
CCCc1cc(N2CCC(NC3CCS(=O)(=O)C3)CC2)nc(C)n1 (configuration not stated) | -6.65%
Cc1ccc(CN2CCN(C3CCSCC3)CC2CCO)o1 (configuration not stated) | -3.96%
COc1cc(C)sc1C(=O)N1CCCCC1c1ccccn1 (configuration not stated) | 0.864%
COc1cc(-c2cccc3c2OC(CN)C3)cc(OC)c1OC (configuration not stated) | -42.6%
N#Cc1cccc(NC2CC(=O)N(C3Cc4ccccc4C3)C2)n1 (configuration not stated) | -141%
CNC(=O)[C@@H]1C[C@H](N)CN1S(=O)(=O)c1cc(Cl)cc(Cl)c1O | 1.68%
Cn1ccnc1C1CCCN(C(=O)c2cc(F)cc(F)c2)C1 (configuration not stated) | 18.4%
CN1C[C@@H](NC(=O)c2cc(F)cc(F)c2)C[C@H]1C(=O)NCc1ncc[nH]1 | -6.25%
CN1C[C@H]2CNC[C@@]2(C(=O)N2CCN(c3ncccc3C#N)CC2)C1 | 2.12%
Cc1cnn(CC2CCCN2c2ncnc3ccsc23)c1 (configuration not stated) | 13.6%
Cc1nc(C)n(CC2CCCN(Cc3ccccc3C#N)C2)n1 (configuration not stated) | -16.4%
CC(C)(C)c1nc(CC(=O)N2CCCC(n3cncn3)C2)cs1 (configuration not stated) | -11.2%
CC(=O)N1CCN(C(=O)NCc2cccnc2OC(C)C)CC1 | -17.5%

SMILES | cytotoxicity at 10 µM
CCOc1ccc(C#N)cc1NCC(=O)NC(=O)Nc1ccccc1 | -11.8%
CCc1ccc(C(N)c2cccc(S(C)(=O)=O)c2)cc1 (configuration not stated) | -10.9%
Cc1ccc(CCC(=O)N2CCCC(c3cc(C(N)=O)[nH]n3)C2)cc1 (configuration not stated) | -4.33%
Cc1nccn1-c1cc(CNC(=O)CCNC(=O)C2CCCC2)ccn1 | -2.06%
COc1cccc(OCCNC(=O)CN2CCN(C)CC2C)c1 (configuration not stated) | -2.5%
Cc1nc(-c2ccsc2)ccc1C(=O)NCCN1CCOCC1 | -10.2%
CCn1ccnc1CN1CCN(Cc2ccc(C#N)cc2)CC1 | -9.62%
CC(C)c1nc2n(n1)CC(NCc1nnnn1C1CC1)CC2 (configuration not stated) | -1.4%
CC(NC(=O)COc1ccc(F)cc1)c1nnc2n1CCCCC2 (configuration not stated) | -8.99%
CCc1n[nH]c(C2CN(CCc3cccs3)CCO2)n1 (configuration not stated) | 3.83%
CCC(CN1CCCCC1)NC(=O)C1(c2ccc(F)cc2)CC1 (configuration not stated) | 1.69%
COc1cccc(CN2CCC(c3cc(O)nc(C)n3)C2)c1 (configuration not stated) | -0.542%
c1cc(CN2CCO[C@H]3[C@H](OCCN4CCCC4)CC[C@@H]32)co1 | 6.49%
O=C1C[C@H]2[C@@H](CCN2C(=O)c2ccc[nH]2)N1CCN1CCCC1 | -4.28%
CN(C)CCN1CCOCC2(CCCN(C(=O)c3cccn3C)C2)C1 (configuration not stated) | 4.87%
O=C(NC[C@]12COC[C@H]1CN(Cc1nccs1)C2)c1cscn1 | -1.11%
COc1cccc(C2c3c(n[nH]c3C)N=C3COC(=O)C32)c1O (configuration not stated) | 65.8%
Cc1ccc(-n2cccn2)cc1S(=O)(=O)N1C[C@H]2CC[C@@H](C1)N(C)C2 | 1.62%
Cn1nc(C2CCCC2)c(-c2ccc3c(c2)OCO3)c1N | -51.5%
